Compound activity: PubChem BioAssay, several laboratories
Shown are actives, neighbours in structure and some others; about 2.1% of the full set was active somewhere.
UCH37 DUB inh = inhibitors of human deubiquitinating enzyme UCH37 | AID 588478 | inhibition, % (no concentration beside the values) | purified proteasome/UCH37, Ub-AMC cleavage fluorescence | hit rate 0.33% among 330,000;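 active = mean inhibition over replicate wells above about 20%, limit read from the data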
Target sequence (Q9Y5K5 whole entry, looked up): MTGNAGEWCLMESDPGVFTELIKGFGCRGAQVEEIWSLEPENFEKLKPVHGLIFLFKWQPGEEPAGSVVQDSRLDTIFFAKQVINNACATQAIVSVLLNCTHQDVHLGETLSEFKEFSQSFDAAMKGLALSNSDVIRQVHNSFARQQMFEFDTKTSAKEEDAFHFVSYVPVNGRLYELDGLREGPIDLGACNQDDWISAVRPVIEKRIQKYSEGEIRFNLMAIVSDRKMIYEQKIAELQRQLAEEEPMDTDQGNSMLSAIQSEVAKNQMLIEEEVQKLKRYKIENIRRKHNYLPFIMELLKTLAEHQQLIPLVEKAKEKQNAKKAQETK
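Assay system: Proteasome-bound UCH37. Buffer or medium: pH 7.4 Tris-HCl (50 mM) with ovalbumin, ATP-MgCl2, DTT. Incubation: 30 min preincubation with enzyme, 25 min cleavage at room temperature. Measured by: fluorescence, ex 355 nm, em 460 nm. Read-out basis: percent inhibition. Control set: wells without proteasome as full block, compound-free enzyme plus substrate as uninhibited.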
PfGluPho inh = PfG6PD (Plasmodium falciparum) enzyme inhibition; PfGluPho enzyme, NADPH resazurin-diaphorase fluorescence; hit rate 0.78% among 350,000; inhibition, % at 20 µM; AID 504690;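 active = inhibition reaching at least a set limit at 20 µM in the primary screen, cut at about 59% in these data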
B2AR ag = human beta-2 adrenergic receptor agonism by FAP | Am2.2-beta2AR cells, FAP receptor internalization, flow cytometry | response, % (no concentration beside the values) | hit rate 0.43% among 340,000 | AID 504454;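 active = response above a set limit, near 3 SD of response in nonfluorescent compounds, cut at about 42% in these data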
Target sequence (P07550 whole entry, looked up): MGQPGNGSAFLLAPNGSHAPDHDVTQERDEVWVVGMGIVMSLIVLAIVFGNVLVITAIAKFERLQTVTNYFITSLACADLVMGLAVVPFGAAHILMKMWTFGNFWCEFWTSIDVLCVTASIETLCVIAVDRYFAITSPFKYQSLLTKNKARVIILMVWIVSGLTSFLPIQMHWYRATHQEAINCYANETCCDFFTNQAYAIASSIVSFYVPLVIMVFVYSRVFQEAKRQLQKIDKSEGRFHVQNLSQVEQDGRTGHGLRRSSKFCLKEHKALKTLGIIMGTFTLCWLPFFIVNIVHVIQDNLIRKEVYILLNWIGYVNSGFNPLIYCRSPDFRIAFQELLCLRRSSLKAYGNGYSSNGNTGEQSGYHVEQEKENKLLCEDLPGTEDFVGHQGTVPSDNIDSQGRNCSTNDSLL
aDG glyco up = alpha-DG glycosylation activation; Pro5-aDG cells, alpha-DG glycosylation AlphaScreen (IIH6); 0% Pro5, 100% B10-LARGE cell signal; hit rate 0.22% among 360,000; activation, % at 10 µM;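 active = activation of at least 8% versus controls, or a plate z-score of at least 8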;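 note: Pro5 are CHO cells carrying HIG-tagged alpha-DG that lacks glycosylation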
HKDC1 inh = inhibitors of human hexokinase HKDC1. inhibition, % at 20 µM. recombinant HKDC1, G6PDH/diaphorase resazurin coupled fluorescence. hit rate 0.16% among 340,000;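 active = inhibition above about 35% when tested at 20 µM, limit read from the data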
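test system = in-house recombinant HK5 (HKDC1) enzyme | amount = HKDC1 at 5 µg/mL | control set = DMSO-enzyme wells negative, buffer-substituted wells positive | compound = one dose of 20 µM, 1% DMSO | schedule = reaction time 90 min, room temperature, protected from light | technique = resorufin fluorescence at 613 nm | reagent = glucose with 1 mM ATP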
H9c2 protect = myocardial damage modulation in H9c2 cells | hit rate 0.63% among 360,000 | H9c2 cardiomyocytes, H2O2 injury protection, ATPLite, 2 h | protection from H2O2 cell death, % at 20 µM;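 active = compounds giving at least 50% protection of heart cells from peroxide-induced death in the single-dose screen, raw or plate-pattern-corrected value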
PfGluPho conf = PfG6PD inhibition, single-dose confirmed. hit rate 34% among 2,400. inhibition, % at 20 µM. shares compounds with PfGluPho inh. recombinant PfGluPho, NADPH-diaphorase-resazurin fluorescence;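 active = inhibition of at least 50% at 20 µM in any single replicate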
Diaph ctr 10uM = diaphorase inhibition or oxidation at 10 uM NADPH; shares compounds with PfGluPho inh; diaphorase-coupled resazurin reduction, fluorescence, NADPH 10 uM; inhibition, % at 20 µM; hit rate 39% among 820;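 active = average inhibition reaching 50% or more with the compound at 20 µM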;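 note: resorufin red fluorescence formed as diaphorase reduces resazurin using NADPH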
Diaphorase 30uM = diaphorase inhibition or oxidation at 30 uM NADPH; shares compounds with PfGluPho inh; Diaphorase/resazurin coupled assay, resorufin fluorescence; inhibition, % at 20 µM; hit rate 29% among 820; AID 504863;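 active = inhibition averaging 50% or more, tested at 20 µM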
A number is an active result; n = inactive; x = no result given.

SMILES | UCH37 DUB inh | PfGluPho inh | B2AR ag | aDG glyco up | HKDC1 inh | H9c2 protect | PfGluPho conf | others
O=c1c(Br)ccc(Br)cc1Br | n | 65.8 | 70.0 | n | n | n | n
CC(OC(=O)CSc1ccc([N+](=O)[O-])cc1)C(=O)NCc1ccccc1 (stereo not drawn) | n | 66 | n | n | n | n | n
O=[N+]([O-])c1ccc(O)c(C=Nc2ccc3c(c2)OCO3)c1 | n | n | n | n | n | n | x
COc1ccc(S(=O)(=O)N(CC(=O)NN=Cc2ccccc2C(=O)O)c2ccccc2OC)cc1 | n | x | x | x | x | x | x
Cc1ccc(-n2c(SCC(=O)NN=C/C=C/c3ccccc3[N+](=O)[O-])nc3ccccc3c2=O)cc1 | n | x | x | x | x | x | x
Cc1ccc(NC(=O)C2Cc3ccccc3CN2C(=O)c2ccccc2)cc1Cl (stereo not drawn) | n | 94.4 | n | n | n | n | n
Oc1ccc(NCc2ccccc2OCc2ccccc2F)cc1 | n | 76.2 | n | n | n | n | n
Fc1ccc(C2=Nn3c(Cc4ccccc4F)nnc3SC2)cc1 | n | n | n | n | n | n | x
CCc1ccc(C=NNC(=O)c2cc(C)on2)s1 | n | x | x | x | x | x | x
O=C(CN1C(=O)c2ccccc2C1=O)NC1CCS(=O)(=O)C1 (stereo not drawn) | x | n | x | n | x | n | x
CCOc1cccc(CNc2ccc(O)cc2)c1OCc1ccc(Cl)cc1 | n | 69.7 | n | n | n | n | n
Cc1cccc(N=C2C(=O)Nc3c(Cl)cccc32)c1 | n | n | n | n | n | n | x
O=C(NC1CCCC1)c1cc2c(ccc3ccccc32)o1 | n | 72 | n | n | n | n | n
Cc1cc(=O)[nH]c(NN=CC(C)c2ccccc2)n1 (stereo not drawn) | n | x | x | x | x | x | x
COC(=O)/C(=N/Nc1ccccc1)N1CCCc2ccccc21 | x | n | n | n | n | n | n
COCCNC(=S)Nc1ccc(N2CCOCC2)c(S(=O)(=O)Nc2ccc(Cl)cc2)c1 | x | 91.7 | x | n | x | n | 70.0 | Diaph ctr 10uM=n;Diaphorase 30uM=n
FC(F)(F)c1cccc(-c2nc3nc(Cl)c(Cl)nc3[nH]2)c1 | x | 102.1 | n | n | n | n | 76.4 | Diaph ctr 10uM=76.7;Diaphorase 30uM=57.0
O=C1C=C(NCCc2cc(Br)c(O)c(Br)c2)C(=O)c2ncccc21 | x | 115 | n | n | n | n | 101 | Diaph ctr 10uM=n;Diaphorase 30uM=n
O=C(Nc1ccc(N2CCOCC2)c(S(=O)(=O)Nc2ccc(Cl)cc2)c1)c1cnccn1 | n | 73.4 | n | n | n | n | n
CC(=NOCc1ccccc1)c1c(O)cc(C(C)C)n(-c2ccccc2)c1=O | n | x | x | x | x | x | x
N#Cc1c(NC(=O)Cn2nc(C(F)(F)F)c3c2CCCC3)sc2c1CCC2 | n | 70 | n | n | n | n | n
O=c1[nH]nc(NN=Cc2ccc(Cl)cc2Cl)c(=O)[nH]1 | n | x | x | x | x | x | x
COCCN(Cc1ccccc1)C(=O)Cc1ccc(OC)c(S(=O)(=O)N2CCOCC2)c1 | n | n | n | n | n | n | x
CCOC(=O)c1c(OCC)[nH]c2c1cc(O)c1ccccc12 | n | 68.8 | n | n | n | n | 48.5 | Diaph ctr 10uM=n;Diaphorase 30uM=n
O=C(Nc1ccc2nc(-c3ccc(Br)o3)[nH]c2c1)c1cccs1 | n | 86.4 | n | n | n | n | n
SMILES | UCH37 DUB inh | PfGluPho inh | B2AR ag | aDG glyco up | HKDC1 inh | H9c2 protect | PfGluPho conf | others
CN(CC(=O)Nc1ccc(Cl)c(Cl)c1)C(=O)C1CCC1 | n | 75 | n | n | n | n | n
CC(=Nn1cnnc1)c1ccccc1 | n | x | x | x | x | x | x
O=C1/C(=C/c2ccccc2O)SC(=S)N1Cc1cccnc1 | n | 62.0 | n | n | n | n | n
O=C(Nc1ccccn1)c1cc2ccccc2cc1O | n | 67 | n | n | n | n | n
O=C(NC1CCCCC1)c1ccc([N+](=O)[O-])o1 | n | n | n | n | n | n | x
COc1ccc(C=NNC(=O)C2COc3ccccc3O2)cc1O (stereo not drawn) | n | x | x | x | x | x | x
CC(=NNC(=O)c1cc(-c2ccc(Cl)s2)[nH]n1)c1ccncc1 | n | x | x | x | x | x | x
COc1cc(C(=O)O[C@H]2CC(C)=CCC[C@]3(C)O[C@@H]3C(O)C2C(C)C)cc(OC)c1OC (stereo partly drawn) | n | x | x | x | x | x | x
Cc1ccc(Nc2nnc(SCC(=O)c3c(N)n(C4CC4)c(=O)[nH]c3=O)s2)cc1C | n | 64 | n | n | n | n | n
Fc1cccc(Nc2ncnc3c2cnn3-c2ccccc2)c1 | n | 70 | n | n | n | n | n
c1ccc(Cc2nnc3n2N=C(c2ccccc2)CS3)cc1 | n | 61 | n | n | n | n | n
COc1cc(C=NO)ccc1OCc1ccc(C(=O)O)cc1 | n | x | x | x | x | x | x
O=C(CNC(=O)c1cccc(F)c1)N/N=C/c1ccc(O)c([N+](=O)[O-])c1 | x | n | n | n | n | n | x
COC1=C/C(=C/c2c(N)n3nc(-c4ccc(C)cc4)sc3nc2=O)C=CC1=O | n | n | n | n | n | n | x
Cc1ccsc1C(=O)OCc1cc(=O)n2ccsc2n1 | n | n | n | n | n | n | x
Cc1cc(=O)oc(C)c1C(=O)O | n | n | n | n | n | n | x
Cc1noc(C)c1COC(=O)Cc1ccc(Cl)c(Cl)c1 | n | 69.2 | n | n | n | n | n
CN(C)CCCn1c(=S)[nH]c2ccccc2c1=O | n | n | n | n | n | n | x
N#CC1=C2SCN(c3ccccc3)CN2C(=O)CC1c1ccccc1Cl (stereo not drawn) | n | 74 | n | n | n | n | n
Cc1[nH]c(-c2ccccn2)nc(=S)c1Cl | x | 69 | n | n | n | 59 | n
COc1ccc(C(=O)ON=C2C=C(C)C(=O)C(C)=C2)cc1 | n | 76.3 | n | n | n | n | 52.3 | Diaph ctr 10uM=n;Diaphorase 30uM=n
Cc1cc(C)nc(SCc2ccc(C(=O)NN=Cc3ccccc3C(=O)O)cc2)n1 | n | x | x | x | x | x | x
Cc1nn(-c2ccccc2)c(Cl)c1C=NNC(=O)c1ccccc1F | n | x | x | x | x | x | x
CCCCCC(=O)NN=Cc1ccc(N(C)C)cc1 | n | x | x | x | x | x | x
CC12CCC(C(=O)Nc3cc(Cl)ccc3Cl)(CC1=NO)C2(C)C (stereo not drawn) | n | x | x | x | x | x | x
S=C(NCc1ccco1)NCc1ccco1 | n | 79.2 | n | n | n | n | n
O=S(=O)(Nc1ccc(Cl)cc1)c1ccc(N2CCOCC2)c(NC(=S)NCCN2CCOCC2)c1 | n | 69.2 | n | n | n | n | 63.1 | Diaph ctr 10uM=n;Diaphorase 30uM=n
CCC(=O)Nc1ccc(N2CCOCC2)c(S(=O)(=O)Nc2ccc(Cl)cc2)c1 | n | 61.0 | n | n | n | n | n
